Laboratory results as given in ChEMBL document CHEMBL1152866, “Modulation of gene expression via disruption of NF-kappaB signaling by a bacterial small molecule” (Science, 2008).
Calls of active or inactive are those of the source. No cut-off for these calls is given here.

What was measured:
[1] = organism: Mus musculus; assay: Effect on IKK activity in LPS-induced mouse BMDM assessed as induction of phosphorylation of p38 treated 2 hrs after LPS challenge measured up to 120 mins by immunoblot analysis
[2] = system: BMDM; assay: Inhibition of LPS-induced IkBbeta protein level in mouse BMDM treated 2 hrs after LPS challenge measured up to 120 mins by Western blot analysis; format: functional, cell-based
[3] = system: BMDM; assay: Inhibition of LPS-induced IkappaBalpha expression in mouse BMDM measured up to 120 mins by Western blot analysis; format: functional, cell-based
[4] = target: MAP kinase p38 (Mus musculus) (UniProt P47811+O08911+Q9WUI1+Q9Z1B7); assay: Inhibition of LPS-induced p38 phosphorylation in mouse BMDM measured up to 120 mins by Western blot analysis
[5] = organism: Mus musculus; assay: Induction of IKK activity in mouse BMDM assessed as GST-IkappaBalpha phosphorylation by immunoprecipitation kinase assay
[6] = organism: Mus musculus; assay: Inhibition of LPS-induced IKK activity in mouse BMDM assessed as GST-IkappaBalpha phosphorylation after 5 mins by immunoprecipitation kinase assay
[7] = organism: Mus musculus; assay: Effect on IKK activity in LPS-induced mouse BMDM assessed as induction of phosphorylation of CREB treated 2 hrs after LPS challenge measured up to 120 mins by immunoblot analysis
[8] = system: BMDM; assay: Inhibition of LPS-induced MCP-1 mRNA expression in mouse BMDM up to 3 hrs by Northern blot analysis; format: functional, cell-based
[9] = system: BMDM; assay: Inhibition of LPS-induced IP-10 mRNA expression in mouse BMDM up to 3 hrs by Northern blot analysis; format: functional, cell-based
[10] = system: BMDM; assay: Inhibition of LPS-induced IFNbeta mRNA expression in mouse BMDM up to 3 hrs by Northern blot analysis; format: functional, cell-based
[11] = system: BMDM; assay: Inhibition of LPS-induced RANTES mRNA expression in mouse BMDM up to 3 hrs by Northern blot analysis; format: functional, cell-based
[12] = system: Macrophage; assay: Inhibition of LPS-induced TNF mRNA expression in mouse C57BL/6 mouse alveolar macrophages up to 50 uM by Northern blot analysis; format: functional, cell-based
[13] = system: Macrophage; assay: Inhibition of LPS-induced IP-10 mRNA expression in mouse alveolar macrophages after 90 mins by Northern blot analysis; format: functional, cell-based
[14] = system: MEF; assay: Inhibition of LPS-induced c-jun mRNA expression in MEF after 90 mins by Northern blot analysis; format: functional, cell-based; details: Mus musculus
[15] = system: BMDM; assay: Inhibition of heat-killed Staphylococcus aureus-induced TNF mRNA expression in mouse BMDM by Northern blot analysis; format: functional, cell-based
[16] = system: BMDM; assay: Inhibition of heat-killed Staphylococcus aureus-induced MCP-1 mRNA expression in mouse BMDM by Northern blot analysis; format: functional, cell-based
[17] = system: BMDM; assay: Inhibition of heat-killed Staphylococcus aureus-induced c-jun mRNA expression in mouse BMDM by Northern blot analysis; format: functional, cell-based
[18] = system: MEF; assay: Effect on TNF-induced IkappaBalpha mRNA expression in MEF by Northern blot analysis; format: functional, cell-based; details: Mus musculus
[19] = system: MEF; assay: Inhibition of TNF-induced IkappaBalpha expression in mouse MEF up to 120 mins by Western blot analysis; format: functional, cell-based
[20] = target: T1, Inhibitor of nuclear factor kappa-B kinase subunit alpha (Homo sapiens) (UniProt O15111); assay: Inhibition of TNF-induced IkappaBalpha phosphorylation in human bronchial epithelial cells up to 120 mins by Western blot analysis; format: cell-based; details: Epithelial cell
T1 sequence (whole entry): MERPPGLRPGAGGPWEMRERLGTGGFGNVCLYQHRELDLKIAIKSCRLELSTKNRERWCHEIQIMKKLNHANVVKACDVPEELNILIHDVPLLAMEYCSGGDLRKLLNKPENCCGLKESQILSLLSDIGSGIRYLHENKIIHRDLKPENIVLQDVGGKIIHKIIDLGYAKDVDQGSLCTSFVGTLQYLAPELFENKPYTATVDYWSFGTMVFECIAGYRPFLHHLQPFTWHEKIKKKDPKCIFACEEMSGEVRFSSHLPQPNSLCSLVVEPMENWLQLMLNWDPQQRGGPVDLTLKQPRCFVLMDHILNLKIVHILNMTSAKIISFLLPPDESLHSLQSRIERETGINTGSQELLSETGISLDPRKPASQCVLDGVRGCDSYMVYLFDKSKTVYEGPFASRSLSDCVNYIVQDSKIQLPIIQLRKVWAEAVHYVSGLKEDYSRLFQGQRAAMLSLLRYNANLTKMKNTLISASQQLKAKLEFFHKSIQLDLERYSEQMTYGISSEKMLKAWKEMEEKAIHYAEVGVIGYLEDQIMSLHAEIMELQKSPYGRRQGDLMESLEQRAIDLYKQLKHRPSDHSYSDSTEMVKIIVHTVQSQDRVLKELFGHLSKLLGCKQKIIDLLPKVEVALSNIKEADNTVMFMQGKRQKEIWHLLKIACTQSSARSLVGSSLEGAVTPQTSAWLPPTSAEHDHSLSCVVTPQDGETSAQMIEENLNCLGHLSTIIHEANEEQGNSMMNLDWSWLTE

[21] = system: Epithelial cell; assay: Inhibition of TNF-induced RelA expression in human bronchial epithelial cells up to 120 mins by Western blot analysis; format: functional, cell-based
[22] = system: WI-38; assay: Induction of apoptosis in TNF-stimulated human WI38 fibroblast assessed as PARP cleavage after 2 hrs by Western blot analysis; format: functional, cell-based
Method in brief: (§1)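 WI38 lung fibroblasts and bronchial epithelial cells were stimulated for 2 hours. The same Western blot was probed for PARP cleavage, total IκBα and phosphorylated IκBα.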

[23] = target: T1, Inhibitor of nuclear factor kappa-B kinase subunit alpha (Homo sapiens); assay: Inhibition of IkappaBalpha in human bronchial epithelial cells assessed after 2 hrs by Western blot analysis; format: cell-based; details: Epithelial cell; method in brief: as §1
[24] = target: T1, Inhibitor of nuclear factor kappa-B kinase subunit alpha (Homo sapiens); assay: Inhibition of IkappaBalpha phosphorylation in human bronchial epithelial cells assessed after 2 hrs by Western blot analysis; format: cell-based; details: Epithelial cell; method in brief: as §1
[25] = system: PBMC; assay: Inhibition of LPS-induced TNF mRNA expression in human PBMC up to 50 uM by Northern blot analysis; format: functional, cell-based
[26] = system: Macrophage; assay: Inhibition of LPS-induced IL-12beta mRNA expression in mouse alveolar macrophages after 90 mins by Northern blot analysis; format: functional, cell-based
[27] = system: BMDM; assay: Induction of c-jun mRNA expression in mouse BMDM at 50 uM after 2 hrs by Northern blot analysis; format: functional

Activity [1]: Active
Activity [4]: inactive
Activity [5]: inactive
Activity [6]: Active
Activity [7]: Active
Activity [20]: Active
Activity [23]: Active
Activity [24]: Active
Compound: CCCCCCCCCC(=O)CC(=O)N[C@H]1CCOC1=O
Activity [2]: inactive
Activity [3]: Active
Activity [8]: Dose-dependent effect
Activity [9]: Dose-dependent effect
Activity [10]: Dose-dependent effect
Activity [11]: Dose-dependent effect
Activity [12]: Active
Activity [13]: Dose-dependent effect
Activity [14]: Dose-dependent effect
Activity [15]: Active
Activity [16]: Active
Activity [17]: Active
Activity [18]: Active
Activity [19]: Active
Activity [21]: Active
Activity [22]: Active
Activity [25]: Active
Activity [26]: Dose-dependent effect
Activity [27]: Active
